Consider 26 compounds from ChEMBL document CHEMBL1123300 (J Med Chem, 1986).

Non-standard residues stand in square brackets, D forms with d. Residues, ends and D or L forms follow the SMILES beside them. *: point of attachment. Ala(1-Adamantyl) = N[C@@H](CC12CC3CC(CC(C3)C1)C2)C(=O)O; Sta = CC(C)C[C@H](N)[C@@H](O)CC(=O)O; Adoc = O=C(OC12CC3CC(CC(C3)C1)C2)*; NMeF = CN[C@@H](Cc1ccccc1)C(=O)O; X1 = CC(C)(C)OC(=O)NCCS(=O)(=O)*; αMeF = C[C@](N)(Cc1ccccc1)C(=O)O; Phg = N[C@H](C(=O)O)c1ccccc1; Isovaleryl = CC(C)CC(=O)*; Nle = CCCC[C@H](N)C(=O)O; Nva = CCC[C@H](N)C(=O)O; Cbz = O=C(OCc1ccccc1)*; Boc = CC(C)(C)OC(=O)*; Moc = COC(=O)*

The target of test [1] is T1, Renin (Homo sapiens, UniProt P00797).
T1 sequence (P00797 whole entry): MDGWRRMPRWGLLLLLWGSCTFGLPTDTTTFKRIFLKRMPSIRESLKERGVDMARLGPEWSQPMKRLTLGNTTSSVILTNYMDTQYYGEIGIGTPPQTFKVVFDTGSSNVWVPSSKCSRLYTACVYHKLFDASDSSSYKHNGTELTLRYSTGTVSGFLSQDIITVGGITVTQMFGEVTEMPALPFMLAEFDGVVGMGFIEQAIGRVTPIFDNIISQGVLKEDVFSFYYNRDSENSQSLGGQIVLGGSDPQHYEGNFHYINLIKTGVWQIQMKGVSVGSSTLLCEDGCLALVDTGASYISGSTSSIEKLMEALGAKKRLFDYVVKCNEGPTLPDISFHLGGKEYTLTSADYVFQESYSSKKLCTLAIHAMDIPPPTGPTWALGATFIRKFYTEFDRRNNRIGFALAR
The experiment in a line: In vitro inhibitory activity against dog plasma renin. It counts as cell-free, Canis lupus familiaris. To be noted: target entry is the homologue from another species.

Test [2] deals with T1, Renin. The experiment in a line: In vitro inhibitory activity against human plasma renin. It counts as cell-free.
For test [3], the target named is T2, Renin (Rattus norvegicus, UniProt P08424).
T2 sequence (P08424 whole entry): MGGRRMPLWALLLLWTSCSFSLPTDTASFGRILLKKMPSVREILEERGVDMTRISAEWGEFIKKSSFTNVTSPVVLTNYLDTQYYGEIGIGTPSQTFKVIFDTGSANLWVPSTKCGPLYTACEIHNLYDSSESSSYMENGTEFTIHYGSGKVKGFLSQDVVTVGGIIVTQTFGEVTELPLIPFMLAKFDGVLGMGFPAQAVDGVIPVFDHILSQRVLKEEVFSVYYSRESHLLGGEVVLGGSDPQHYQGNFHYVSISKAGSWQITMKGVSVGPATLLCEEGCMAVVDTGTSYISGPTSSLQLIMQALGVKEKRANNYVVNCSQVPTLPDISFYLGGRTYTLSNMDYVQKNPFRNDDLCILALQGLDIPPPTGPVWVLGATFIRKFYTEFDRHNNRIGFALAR
The experiment in a line: In vitro inhibitory activity against rat plasma renin. The test is classed as cell-free.

Test [4] addresses T1, Renin. The experiment in a line: In vitro inhibitory activity against monkey plasma renin. The following applies: target entry is the homologue from another species. The test is classed as cell-free, Cercopithecidae.
Test [5] concerns the target T1, Renin. The experiment in a line: In vitro inhibitory activity against monkey (Callithrix jacchus) plasma renin. The test is classed as cell-free. The following applies: target entry is the homologue from another species. The method in brief: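 Pooled plasma from animals whose plasma renin activity was stimulated with furosemide, incubated at 37 °C in pH 7.4 phosphate buffer with phenylmethanesulfonyl fluoride as angiotensinase inhibitor and increasing inhibitor concentrations. Angiotensin I generated was measured by RIA (Haber method). IC50 came from nonlinear logit vs log-concentration regression over five to seven concentrations.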

Test [6] concerns the target T1, Renin. The experiment in a line: In vitro inhibitory activity against man (human) plasma renin. The test is classed as cell-free.
The target of test [7] is T1, Renin. The experiment in a line: Inhibition of monkey plasma renin activity. It counts as cell-free, Cercopithecidae. To be noted: target entry is the homologue from another species.
Test [8] has as its target T1, Renin. The experiment in a line: Inhibition of man plasma renin activity. It counts as cell-free.
Test [9] deals with T2, Renin. The experiment in a line: Inhibition of rat plasma renin activity.
In test [10] the target is T1, Renin. The experiment in a line: Inhibition of dog plasma renin activity. The following applies: target entry is the homologue from another species. The test is classed as cell-free, Canis lupus familiaris.

On to `COC(=O)C[C@H](O)[C@H](CC(C)C)NC(=O)[C@H](C)NC(=O)C[C@H](O)[C@H](CC(C)C)NC(=O)[C@H](Cc1ccccc1)NC(=O)[C@H](Cc1ccccc1)NC(=O)OC(C)(C)C`, for which the IC50 (usually the concentration that inhibits the measured activity by half) at Renin [1] is 76 nM; against Renin [2], 190 nM; against Renin [3], 190 nM; against Renin [4], 130 nM.
On to `CCC[C@H](N[C@@H](CC(C)C)[C@@H](O)CC(=O)N[C@@H](C)C(=O)N[C@@H](CC(C)C)[C@@H](O)CC(=O)OC)C(=O)N[C@@H](Cc1ccccc1)C(=O)NC(=O)CC(C)C`, for which the IC50 is 58 nM against Renin [1]; 30 nM against Renin [5]; 42 nM against Renin [2]; 880 nM at Renin [3]; 42 nM at Renin [6].
`COC(=O)CC(O)[C@H](CC(C)C)NC(=O)[C@H](C)NC(=O)CC(O)[C@H](CC(C)C)NC(=O)[C@@H](Cc1ccccc1)NC(=O)[C@H](Cc1ccccc1)NC(=O)OCc1ccccc1` (stereo not given in full) had an IC50 against Renin [2] greater than 10000 nM.
Still for that read-out and setting: under `COC(=O)CC(O)[C@H](CC(C)C)NC(=O)[C@H](C)NC(=O)CC(O)[C@H](CC(C)C)NC(=O)[C@H](Cc1ccccc1)NC(=O)[C@@H](Cc1ccccc1)NC(=O)OC(C)(C)C` (stereo not given in full) stands greater than 10000 nM; under `COC(=O)CC(O)[C@H](CC(C)C)NC(=O)[C@H](C)NC(=O)CC(O)[C@H](CC(C)C)NC(=O)CNC(=O)[C@H](Cc1ccccc1)NC(=O)CC(C)C` (stereo not given in full), 4700 nM; under `COC(=O)CC(O)[C@H](CC(C)C)NC(=O)[C@H](C)NC(=O)CC(O)[C@H](CC(C)C)NC(=O)[C@@H](NS(=O)(=O)CCNC(=O)OCc1ccccc1)C(C)C` (stereo not given in full), greater than 10000 nM.
Same read-out and setting: to `COC(=O)CC(O)[C@H](CC(C)C)NC(=O)[C@H](C)NC(=O)CC(O)[C@H](CC(C)C)NC(=O)CCCNC(=O)[C@H](Cc1ccccc1)NC(=O)CC(C)C` (stereo not given in full) belongs 200 nM.
For the compound `COC(=O)C[C@H](O)[C@H](CC(C)C)NC(=O)[C@H](C)NC(=O)C[C@H](O)[C@H](CC(C)C)NC(=O)[C@H](Cc1ccccc1)NC(=O)[C@H](Cc1ccccc1)NC(C)=O` (Ac-FF[Sta]A[Sta]-OMe), inhibition on Renin [2] was half-maximal at 1400 nM (IC50).
The same measure, in the same setting: under `COC(=O)C[C@H](O)[C@H](CC(C)C)NC(=O)[C@H](C)NC(=O)C[C@H](O)[C@H](CC(C)C)NC(=O)[C@H](Cc1ccccc1)NC(=O)[C@H](Cc1ccccc1)NC(=O)OC12CC3CC(CC(C3)C1)C2` (Adoc-FF[Sta]A[Sta]-OMe) stands 3000 nM.
As to `CCCC[C@H](NC(=O)[C@H](Cc1ccccc1)NC(=O)OC(C)(C)C)C(=O)N[C@@H](CC(C)C)[C@@H](O)CC(=O)N[C@@H](C)C(=O)N[C@@H](CC(C)C)[C@@H](O)CC(=O)O` (Boc-F[Nle][Sta]A[Sta]-OH), at Renin [2], half-maximal inhibition (IC50) was put at 30 nM.
On the same count and under the same terms, to `CCC[C@H](NC(=O)[C@H](Cc1ccccc1)NC(=O)OC(C)(C)C)C(=O)N[C@@H](CC(C)C)[C@@H](O)CC(=O)N[C@@H](C)C(=O)N[C@@H](CC(C)C)[C@@H](O)CC(=O)OC` (Boc-F[Nva][Sta]A[Sta]-OMe) belongs 51 nM.
As for `COC(=O)C[C@H](O)[C@H](CC(C)C)NC(=O)[C@H](C)NC(=O)C[C@H](O)[C@H](CC(C)C)NC(=O)[C@H](Cc1c[nH]cn1)NC(=O)[C@H](Cc1c[nH]c2ccccc12)NC(=O)OC(C)(C)C` (Boc-WH[Sta]A[Sta]-OMe), the IC50 on Renin [2] is 140 nM; against Renin [7] it was 110 nM; against Renin [8], 140 nM; against Renin [9], 1300 nM.
On to `COC(=O)C[C@H](O)[C@H](CC(C)C)NC(=O)[C@H](C)NC(=O)C[C@H](O)[C@H](CC(C)C)NC(=O)[C@H](Cc1c[nH]c2ccccc12)NC(=O)[C@H](Cc1c[nH]c2ccccc12)NC(=O)OC(C)(C)C` (Boc-WW[Sta]A[Sta]-OMe), for which, at Renin [9], 1000 nM corresponded to half-maximal inhibition (IC50).
Take `COC(=O)C[C@H](O)[C@H](CC(C)C)NC(=O)[C@H](C)NC(=O)C[C@H](O)[C@H](CC(C)C)NC(=O)[C@H](Cc1c[nH]cn1)NC(=O)[C@H](CC12CC3CC(CC(C3)C1)C2)NC(=O)OC(C)(C)C` (Boc-[Ala(1-Adamantyl)]H[Sta]A[Sta]-OMe): the IC50 came to 650 nM at Renin [1], 250 nM against Renin [2], 2200 nM at Renin [3] and 250 nM against Renin [6].
Regarding `COC(=O)C[C@H](O)[C@H](CC(C)C)NC(=O)[C@H](C)NC(=O)C[C@H](O)[C@H](CC(C)C)NC(=O)[C@H](Cc1ccccc1)NC(=O)[C@H](Cc1ccccc1)N(C)C(=O)OC(C)(C)C` (Boc-[NMeF]F[Sta]A[Sta]-OMe), the half-inhibitory concentration (IC50) against Renin [2] was greater than 10000 nM; against Renin [3], 17000 nM; at Renin [4] it was 15000 nM; on Renin [6] it was 15000 nM.
`COC(=O)C[C@H](O)[C@H](CC(C)C)NC(=O)[C@H](C)NC(=O)C[C@H](O)[C@H](CC(C)C)NC(=O)[C@H](Cc1ccccc1)NC(=O)[C@@H](NC(=O)OC(C)(C)C)c1ccccc1` (Boc-[Phg]F[Sta]A[Sta]-OMe) came in with an IC50 at Renin [2] greater than 10000 nM.
Still for that read-out and setting: under `COC(=O)C[C@H](O)[C@H](CC(C)C)NC(=O)[C@H](C)NC(=O)C[C@H](O)[C@H](CC(C)C)NC(=O)[C@H](Cc1ccccc1)NC(=O)[C@](C)(Cc1ccccc1)NC(=O)OC(C)(C)C` (Boc-[αMeF]F[Sta]A[Sta]-OMe) stands greater than 10000 nM; under `COC(=O)C[C@H](O)[C@H](CC(C)C)NC(=O)[C@H](C)NC(=O)C[C@H](O)[C@H](CC(C)C)NC(=O)[C@@H]1CCCN1C(=O)[C@H](Cc1ccccc1)NC(=O)OCc1ccccc1` (Cbz-FP[Sta]A[Sta]-OMe), 10000 nM.
The compound `COC(=O)C[C@H](O)[C@H](CC(C)C)NC(=O)[C@H](C)NC(=O)C[C@H](O)[C@H](CC(C)C)NC(=O)[C@H](Cc1c[nH]c2ccccc12)NC(=O)[C@H](Cc1ccccc1)NC(=O)OCc1ccccc1` (Cbz-FW[Sta]A[Sta]-OMe) registered an IC50 against Renin [2] of 1400 nM.
Take `COC(=O)C[C@H](O)[C@H](CC(C)C)NC(=O)[C@H](C)NC(=O)C[C@H](O)[C@H](CC(C)C)NC(=O)[C@@H](NC(=O)[C@H](Cc1c[nH]c2ccccc12)NC(=O)OCc1ccccc1)C(C)C` (Cbz-WV[Sta]A[Sta]-OMe): the IC50 at Renin [7] was 25 nM; against Renin [8] it was 150 nM; against Renin [10], 42 nM; on Renin [9], 22 nM.
As to `CCCC[C@H](NC(=O)[C@@H](N)Cc1ccccc1)C(=O)N[C@@H](CC(C)C)[C@@H](O)CC(=O)N[C@@H](C)C(=O)N[C@@H](CC(C)C)[C@@H](O)CC(=O)OC` (H-F[Nle][Sta]A[Sta]-OMe), on Renin [2], the IC50 worked out at 7700 nM.
`COC(=O)C[C@H](O)[C@H](CC(C)C)NC(=O)[C@H](C)NC(=O)C[C@H](O)[C@H](CC(C)C)NC(=O)[C@H](Cc1ccccc1)NC(=O)[C@H](Cc1ccccc1)NC(=O)CC(C)C` (Isovaleryl-FF[Sta]A[Sta]-OMe) showed a 50% inhibitory concentration (IC50) on Renin [2] of 320 nM.
For `COC(=O)C[C@H](O)[C@H](CC(C)C)NC(=O)[C@H](C)NC(=O)C[C@H](O)[C@H](CC(C)C)NC(=O)[C@H](CCCCN)NC(=O)[C@H](Cc1ccccc1)NC(=O)CC(C)C` (Isovaleryl-FK[Sta]A[Sta]-OMe), the half-inhibitory concentration (IC50) on Renin [2] was greater than 10000 nM.
Turning to `COC(=O)C[C@H](O)[C@H](CC(C)C)NC(=O)[C@H](C)NC(=O)C[C@H](O)[C@H](CC(C)C)NC(=O)[C@H](CC(C)C)NC(=O)[C@H](Cc1ccccc1)NC(=O)CC(C)C` (Isovaleryl-FL[Sta]A[Sta]-OMe), half-maximal inhibition against Renin [2] (IC50) was put at 75 nM.
Same read-out and setting: under `CCC[C@H](NC(=O)[C@H](Cc1ccccc1)NC(=O)OC)C(=O)N[C@@H](CC(C)C)[C@@H](O)CC(=O)N[C@@H](C)C(=O)N[C@@H](CC(C)C)[C@@H](O)CC(=O)OC` (Moc-F[Nva][Sta]A[Sta]-OMe) stands 260 nM; under `COC(=O)C[C@H](O)[C@H](CC(C)C)NC(=O)[C@H](C)NC(=O)C[C@H](O)[C@H](CC(C)C)NC(=O)[C@H](Cc1ccccc1)NC(=O)[C@H](Cc1ccccc1)NS(=O)(=O)CCNC(=O)OC(C)(C)C` (X1-FF[Sta]A[Sta]-OMe), 180 nM.
